Assay results from publication PMC7923394 (Nature chemical biology, 2020).
Blank lines part the entries; values can stand above or below the substance they belong to. Where no end group is shown, it is not given here. The star is where a group is joined. αGalNAc = CC(=O)N[C@@H]1[C@@H](O)[C@@H](O)[C@@H](CO)O[C@@H]1*

Experiments:
Test in all cases: Enzyme kinetics, UDP-[3H]-GalNAc transfer to
Format in all cases: biochemical
human GalNAc-T6 = molecular target: T1, human GalNAc-T6 (Homo sapiens, UniProt Q8NCL4); conditions: peptide as acceptor substrate
T1 sequence (Q8NCL4 1-622): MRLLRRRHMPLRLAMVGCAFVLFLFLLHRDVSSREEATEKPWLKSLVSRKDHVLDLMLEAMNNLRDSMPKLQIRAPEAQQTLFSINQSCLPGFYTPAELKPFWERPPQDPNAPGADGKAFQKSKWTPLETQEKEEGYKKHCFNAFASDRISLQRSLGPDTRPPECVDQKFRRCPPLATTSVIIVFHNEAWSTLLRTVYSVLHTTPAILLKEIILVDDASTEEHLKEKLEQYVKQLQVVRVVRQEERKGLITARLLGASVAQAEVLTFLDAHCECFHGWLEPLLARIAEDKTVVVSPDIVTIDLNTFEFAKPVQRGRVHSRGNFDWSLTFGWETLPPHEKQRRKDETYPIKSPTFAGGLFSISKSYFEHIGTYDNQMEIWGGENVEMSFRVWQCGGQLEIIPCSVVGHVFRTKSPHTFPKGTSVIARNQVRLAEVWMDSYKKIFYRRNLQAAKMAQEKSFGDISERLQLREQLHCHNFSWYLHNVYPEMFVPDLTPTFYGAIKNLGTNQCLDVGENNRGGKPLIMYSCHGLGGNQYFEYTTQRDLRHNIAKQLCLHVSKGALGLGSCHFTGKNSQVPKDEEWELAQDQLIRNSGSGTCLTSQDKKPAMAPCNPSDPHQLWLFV
How it was run: (§1)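 Radiochemical transfer assay with 0.02–0.03 µM purified enzyme, 0.02–0.7 mM acceptor and 0.2 mM UDP-[3H]-GalNAc in 100 mM sodium cacodylate pH 6.5, 1 mM β-mercaptoethanol and 10 mM MnCl2 at 37 °C. T6 and T12 were HEK293F-expressed and His-Trap purified. Reactions were EDTA-quenched and product separated by Sephadex G10. Initial rates (<30% donor used) were normalised to a fresh-enzyme reference glycopeptide. Runs used 5–7 concentrations, 2–5 repeats, and Michaelis–Menten (± substrate-inhibition) fits.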

human GalNAc-T3 = molecular target: T2, human GalNAc-T3 (Homo sapiens, UniProt Q14435); conditions: naked peptides as acceptor substrates
T2 sequence (Q14435 92-633): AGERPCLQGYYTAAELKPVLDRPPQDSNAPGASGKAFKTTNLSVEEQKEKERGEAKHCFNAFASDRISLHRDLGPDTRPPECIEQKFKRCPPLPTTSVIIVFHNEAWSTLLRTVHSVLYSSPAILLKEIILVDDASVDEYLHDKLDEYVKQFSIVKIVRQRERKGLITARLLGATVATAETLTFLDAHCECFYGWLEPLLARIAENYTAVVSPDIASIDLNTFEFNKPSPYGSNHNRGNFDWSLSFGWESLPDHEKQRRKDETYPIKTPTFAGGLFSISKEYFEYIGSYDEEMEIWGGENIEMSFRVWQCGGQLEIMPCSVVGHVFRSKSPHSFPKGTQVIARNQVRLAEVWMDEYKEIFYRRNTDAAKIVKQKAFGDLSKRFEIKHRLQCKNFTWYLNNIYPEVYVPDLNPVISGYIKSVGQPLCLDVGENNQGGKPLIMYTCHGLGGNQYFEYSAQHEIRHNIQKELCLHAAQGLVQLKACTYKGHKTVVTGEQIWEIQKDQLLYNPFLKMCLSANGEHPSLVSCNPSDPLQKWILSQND
How it was run: as §1

human GalNAc-T4 = conditions: peptide as acceptor substrate; Supplementary Fig. 16a
human GalNAc-T12 = conditions: peptide as acceptor substrate; Supplementary Fig. 16a
How it was run: as §1

Substance: FGF23c: FGF23 model glycopeptide substrate (T*171–T178, T* = Thr-O-GalNAc) (T(αGalNAc)PIPRRHT-NH2; UniProt Q9GZV9 171-178, looked up, fragment)
Km of GalNAc-T6 compared to GalNAc-T3 (human GalNAc-T6): slightly better Km
Kcat of GalNAc-T6 relative to that of GalNAc-T3 (human GalNAc-T6; Supplementary Fig. 16b): ~ 3.5 fold

activity among the OP1 to OP10 peptide series (human GalNAc-T3): the most active of the series
Substance: GAYAVTPGPAG [OP1]

activity of GalNAc-T4 against the peptide (human GalNAc-T4): very low
activity of GalNAc-T12 against the peptide (human GalNAc-T12): very low
Substance: FGF23b: shorter FGF23 model peptide substrate (A171–T178)
